What all share (type): cell-based
In test [1] the target is T1, Nuclear receptor ROR-alpha (Homo sapiens) (UniProt P35398).
T1 sequence (whole entry): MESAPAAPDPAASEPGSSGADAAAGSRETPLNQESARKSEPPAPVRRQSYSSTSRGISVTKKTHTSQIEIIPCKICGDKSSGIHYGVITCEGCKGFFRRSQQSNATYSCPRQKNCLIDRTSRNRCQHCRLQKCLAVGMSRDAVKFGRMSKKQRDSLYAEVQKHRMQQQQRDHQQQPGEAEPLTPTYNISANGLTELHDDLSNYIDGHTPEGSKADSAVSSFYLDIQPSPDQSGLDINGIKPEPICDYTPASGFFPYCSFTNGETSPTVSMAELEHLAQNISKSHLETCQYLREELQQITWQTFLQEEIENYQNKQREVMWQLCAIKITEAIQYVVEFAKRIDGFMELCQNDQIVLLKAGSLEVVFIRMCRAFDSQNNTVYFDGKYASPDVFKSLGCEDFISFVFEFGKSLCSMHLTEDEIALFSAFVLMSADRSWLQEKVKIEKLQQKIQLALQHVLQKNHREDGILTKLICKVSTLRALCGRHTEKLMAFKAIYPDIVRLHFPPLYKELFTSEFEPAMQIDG
In words: Antagonist activity at human RORalpha1 expressed in HEK293 cells at 20 uM after 24 hrs by luciferase reporter gene assay. In short, it runs like this:
(§1)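 Inverse agonism at RORα, RORβ or RORγ measured by reporter gene assay.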
A general note: A reporter such as luciferase makes a cellular process visible.

Test [2] addresses T2, Nuclear receptor ROR-beta (Homo sapiens, UniProt Q92753).
T2 sequence (Q92753 whole entry): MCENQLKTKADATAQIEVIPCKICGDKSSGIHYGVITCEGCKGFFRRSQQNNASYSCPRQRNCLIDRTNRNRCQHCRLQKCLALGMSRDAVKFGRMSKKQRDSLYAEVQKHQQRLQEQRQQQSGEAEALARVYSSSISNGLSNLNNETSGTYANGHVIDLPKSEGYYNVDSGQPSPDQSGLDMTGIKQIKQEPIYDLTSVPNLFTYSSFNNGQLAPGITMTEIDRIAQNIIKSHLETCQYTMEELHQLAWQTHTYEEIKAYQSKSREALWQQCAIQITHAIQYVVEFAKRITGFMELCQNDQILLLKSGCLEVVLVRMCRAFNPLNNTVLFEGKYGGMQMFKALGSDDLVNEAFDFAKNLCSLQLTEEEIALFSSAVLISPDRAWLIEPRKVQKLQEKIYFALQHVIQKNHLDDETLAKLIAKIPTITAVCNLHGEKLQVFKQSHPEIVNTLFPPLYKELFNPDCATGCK
In words: Antagonist activity at human RORbeta1 expressed in HEK293 cells after 24 hrs by luciferase reporter gene assay. An outline of the steps:
as §1

The target of test [3] is T3, Oxysterols receptor LXR-alpha (Homo sapiens, UniProt Q13133).
T3 sequence (Q13133 whole entry): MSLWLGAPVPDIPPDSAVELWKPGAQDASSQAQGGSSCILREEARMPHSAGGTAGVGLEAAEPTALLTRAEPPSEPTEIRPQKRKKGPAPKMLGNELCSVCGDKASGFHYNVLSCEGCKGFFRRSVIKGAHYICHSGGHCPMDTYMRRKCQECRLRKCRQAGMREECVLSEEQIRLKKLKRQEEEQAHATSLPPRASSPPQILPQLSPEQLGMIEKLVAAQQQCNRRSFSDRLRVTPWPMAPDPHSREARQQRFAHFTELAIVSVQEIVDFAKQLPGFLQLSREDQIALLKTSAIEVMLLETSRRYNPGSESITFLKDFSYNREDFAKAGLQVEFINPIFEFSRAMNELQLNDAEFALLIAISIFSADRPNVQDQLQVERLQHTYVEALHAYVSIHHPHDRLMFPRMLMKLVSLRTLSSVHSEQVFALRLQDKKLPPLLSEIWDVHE
In words: Antagonist activity at human GAL4N-fused LXRalpha LBD expressed in HEK293 cells assessed as reduction in T0901317-induced transactivation activity after 24 hrs by luciferase reporter gene assay.

For the next test, the target named is T4, Glucocorticoid receptor (Homo sapiens, UniProt P04150).
T4 sequence (P04150 whole entry): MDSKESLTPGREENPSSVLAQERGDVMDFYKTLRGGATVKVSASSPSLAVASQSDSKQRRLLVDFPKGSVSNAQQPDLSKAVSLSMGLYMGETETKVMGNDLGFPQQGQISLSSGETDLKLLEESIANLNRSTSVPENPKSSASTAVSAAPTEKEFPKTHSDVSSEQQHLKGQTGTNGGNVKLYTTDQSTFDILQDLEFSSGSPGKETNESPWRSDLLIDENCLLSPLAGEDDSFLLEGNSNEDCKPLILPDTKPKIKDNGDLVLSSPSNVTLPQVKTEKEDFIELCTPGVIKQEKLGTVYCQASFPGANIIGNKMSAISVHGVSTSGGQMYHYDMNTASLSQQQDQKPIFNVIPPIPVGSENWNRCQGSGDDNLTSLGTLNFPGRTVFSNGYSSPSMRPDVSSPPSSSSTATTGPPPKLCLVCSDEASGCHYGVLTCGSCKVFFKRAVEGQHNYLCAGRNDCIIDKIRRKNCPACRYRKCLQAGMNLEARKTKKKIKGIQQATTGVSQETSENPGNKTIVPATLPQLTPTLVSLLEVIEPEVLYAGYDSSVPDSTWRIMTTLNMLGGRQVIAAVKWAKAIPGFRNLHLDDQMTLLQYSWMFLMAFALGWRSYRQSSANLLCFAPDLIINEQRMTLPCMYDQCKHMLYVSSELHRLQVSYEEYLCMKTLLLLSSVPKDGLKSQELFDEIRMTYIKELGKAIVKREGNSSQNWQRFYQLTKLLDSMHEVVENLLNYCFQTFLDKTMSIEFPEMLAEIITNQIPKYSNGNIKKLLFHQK
Put plainly: Antagonist activity at human CMX-GRalpha expressed in HEK293 cells assessed as reduction in dexamethasone-induced transactivation activity after 24 hrs by luciferase reporter gene assay. An outline of the steps:
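GRα antagonism measured by reporter gene assay with dexamethasone (1 nM) as agonist.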

The species entered for another test is Homo sapiens. Put plainly: Selectivity ratio of IC50 for human GAL4N-fused LXRbeta LBD expressed in HEK293 cells to IC50 for PR in human T47D cells assessed as inhibition of progesterone-induced alkaline phosphatase activity.

Calls of active or inactive are those of the source. The calls are words filed in the database; no cut-off is given here.

In ChEMBL document CHEMBL4145662, “Novel Nonsteroidal Progesterone Receptor (PR) Antagonists with a Phenanthridinone Skeleton” (ACS Med Chem Lett, 2018) one finds Activity, IC50 and Ratio IC50 data, which are given here for three compounds.

Usually IC50 stands for the concentration at which inhibition is half-maximal. Regarding `Cc1cc(C(O)(C(F)(F)F)C(F)(F)F)cc2c3ccc(F)cc3c(=O)n(C)c12`, the result in test [1] was inactive. Besides, the IC50 (in test [2]; in test [3]; at Glucocorticoid receptor) was above 20 µM in each case. The Ratio IC50 in the test filed under Homo sapiens was above 300.
As to `Cc1cc(C(O)(C(F)(F)F)C(F)(F)F)cc2c1[nH]c(=O)c1ccccc12`, the result in test [1] was inactive. Moreover, the IC50 (in test [2]; in test [3]; at Glucocorticoid receptor) was above 20 µM each time. Moreover, in the test filed under Homo sapiens, the Ratio IC50 was above 100.
As to `Cc1cc(C(O)(C(F)(F)F)C(F)(F)F)cc2c1[nH]c(=O)c1cc(F)ccc12`, the result in test [1] was inactive. The IC50 (in test [2]; in test [3]; at Glucocorticoid receptor) was above 20 µM in each case. For the same compound, the Ratio IC50 in the test filed under Homo sapiens is above 300.
